Laboratory results as given in ChEMBL document CHEMBL1156809, “Synthesis and anticonvulsant activities of (R)-N-(4'-substituted)benzyl 2-acetamido-3-methoxypropionamides” (J Med Chem, 2010).
Activity calls are given as the source filed them. The calls are words filed in the database; no cut-off is given here.

Experiments:
[1] = Neurological toxicity in ip dosed albino CF1 mouse assessed as neurological impairment by rotarod test; assay type: organism-based; conditions: in vivo
Method in brief: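 Neurological impairment was measured with the rotorod test in mice dosed intraperitoneally. The median dose (TD50, mg/kg) was determined only for compounds with significant MES activity.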

[2] = test system: Rattus norvegicus; assay: Anticonvulsant activity against subcutaneous metrazole-induced seizures in albino Sprague-Dawley rat at 300 mg/kg, ip after 0.5 hrs; assay type: functional, organism-based; parameters: dose 300 mg/kg
[3] = test system: Rattus norvegicus; assay: Anticonvulsant activity against subcutaneous metrazole-induced seizures in albino Sprague-Dawley rat at 300 mg/kg, ip after 4 hrs; assay type: functional, organism-based; parameters: dose 300 mg/kg
[4] = test system: Mus musculus; assay: Anticonvulsant activity against subcutaneous metrazole-induced seizures in albino CF1 mouse at 300 mg/kg, ip after 4 hrs; assay type: functional, organism-based; parameters: dose 300 mg/kg
Method in brief: (§1)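 Subcutaneous Metrazol seizure test under the NINDS ASP, using ip dosing to mice, typically at 300 mg/kg. Protection was assessed at 0.5 and 4 h.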

[5] = test system: Mus musculus; assay: Anticonvulsant activity against subcutaneous metrazole-induced seizures in albino CF1 mouse at 300 mg/kg, ip after 0.5 hrs; assay type: functional, organism-based; parameters: dose 300 mg/kg; method in brief: as §1
[6] = test system: Mus musculus; assay: Anticonvulsant activity in ip dosed albino CF1 mouse seizure model assessed as protection against hind limb extension by MES test; assay type: functional; conditions: albino CF1, Hindlimb
Method in brief: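 Maximal electroshock seizure test run by the NINDS ASP (Stables and Kupferberg procedures). Compounds were given intraperitoneally to mice, and the ED50 for seizure protection is reported in mg/kg.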

| Compound | TD50 [1] [mg/kg] | Activity [2] | Activity [3] | Activity [4] | Activity [5] | ED50 [6] [mg/kg] |
| --- | --- | --- | --- | --- | --- | --- |
| COC[C@@H](NC(C)=O)C(=O)NCc1ccc(C#C[Si](C)(C)C)cc1 | 3 | inactive | inactive | inactive | inactive | > 3 |
| CCC1(c2ccccc2)C(=O)NC(=O)NC1=O |  | inactive | inactive | inactive | inactive |  |
| COC[C@H](NC(C)=O)C(=O)NCc1ccc(C=O)cc1 | > 300 | inactive | inactive | inactive | inactive | > 300 |
| COC[C@@H](NC(C)=O)C(=O)NCc1ccc(C#CC(C)(C)C)cc1 | 30 | inactive | inactive | inactive | inactive | > 300 |
| COC[C@@H](NC(C)=O)C(=O)NCc1ccc(CN)cc1.Cl | > 300 | inactive | inactive | inactive | inactive | > 300 |
| COC[C@@H](NC(C)=O)C(=O)NCc1ccc(CNC(=O)OC(C)(C)C)cc1 | > 300 | inactive | inactive | inactive | inactive | > 300 |
| COC[C@@H](NC(C)=O)C(=O)NCc1ccc(N=C=S)cc1 |  |  |  |  |  | 24 |
| COC[C@@H](NC(C)=O)C(=O)NCc1ccc(Cl)cc1Cl |  |  |  |  |  | 30 |
| COC[C@@H](NC(C)=O)C(=O)NCc1ccc([N+](=O)[O-])cc1 |  |  |  |  |  | 100 |
| COC[C@@H](NC(C)=O)C(=O)NCc1ccc(S(N)(=O)=O)cc1 | > 300 | inactive | inactive | inactive | inactive | > 300 |
| COC[C@@H](NC(C)=O)C(=O)NCc1ccc(N)cc1 | > 300 | inactive | inactive | inactive | inactive | > 300 |
| C=Cc1ccc(CNC(=O)[C@H](COC)NC(C)=O)cc1 | > 300 | inactive | inactive | inactive | inactive | 100 |
| COC[C@@H](NC(C)=O)C(=O)NCc1ccc(C(=O)OC)cc1 | > 300 | inactive | inactive | inactive | inactive | 100 |
| C#Cc1ccc(CNC(=O)[C@H](COC)NC(C)=O)cc1 | > 300 | inactive | inactive | inactive | inactive | > 300 |
| CC#Cc1ccc(CNC(=O)[C@@H](COC)NC(C)=O)cc1 | 30 | inactive | inactive | inactive | inactive | 10 |
| COC[C@@H](NC(C)=O)C(=O)NCc1ccc(C=O)cc1 | > 300 | inactive | inactive | inactive | inactive | > 300 |
| COC[C@@H](NC(C)=O)C(=O)NCc1ccc(C(=O)O)cc1 | > 300 | inactive | inactive | inactive | inactive | > 300 |
| COC[C@@H](NC(C)=O)C(=O)NCc1ccc(CCCO)cc1 | > 300 | inactive | inactive | inactive | inactive | > 300 |
| COC[C@@H](NC(C)=O)C(=O)NCc1cccc(OC(F)(F)F)c1 | 30 | inactive | inactive | inactive | inactive | 10 |
